SMILES strings stand for the structures. In brackets after ≈: the same amount, converted by molar mass.

A word on the IC50: it is the concentration that inhibits the measured activity by half.

The subject of this test is A2780. Put plainly: Cytotoxicity against human A2780 cells. The test is classed as functional, cell-based. The essentials:
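A2780 human ovarian cancer cells; growth-inhibition assay run per an earlier published protocol, with actinomycin D as positive control; value is the concentration that inhibited growth by 50% (IC50).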
For the compound `CC1(C)C=Cc2c(c3c(c4c2O[C@H](c2ccccc2)CC4=O)OC(C)(C)C=C3)O1`, 33 µg/mL (≈ 85 µM) corresponded to half-maximal inhibition (IC50). `CC1(C)C=Cc2c(c3c(c4c2O[C@H](c2ccccc2)[C@@H](O)C4=O)OC(C)(C)C=C3)O1` came in with an IC50 of 20 µg/mL (≈ 49.4 µM). The figure for `C=C[C@@]1(C)C[C@@H](OC(C)=O)[C@H](C(C)(C)O)C[C@@H]1C(=C)C` is 17 µg/mL (≈ 60.6 µM); for `COc1cc(OC)c2c(c1CC=C(C)C)O[C@H](c1ccccc1)CC2=O` [CANDIDONE] it is 23 µg/mL (≈ 65.3 µM); for `CC(C)=CCc1c(O)c2c(c3c1OC(C)(C)C=C3)O[C@H](c1ccccc1)[C@@H](O)C2=O` [ISOMUNDULINOL] it is 18 µg/mL (≈ 44.3 µM). `CC(C)=CCc1c2c(c(O)c3c1O[C@H](c1ccccc1)[C@@H](O)C3=O)C=CC(C)(C)O2` [MUNDULINOL] had an IC50 of 25 µg/mL (≈ 61.5 µM). The figure for `COc1c(-c2coc3cc4c(cc3c2=O)CC(O)C(C)(C)O4)ccc2c1C=CC(C)(C)O2` (stereo unspecified) [MUNDULONE] is 13 µg/mL (≈ 29.9 µM).

For the compound `COc1c(-c2coc3cc4c(cc3c2=O)C=CC(C)(C)O4)ccc2c1C=CC(C)(C)O2` [MUNETONE], 20 µg/mL (≈ 48 µM) corresponded to half-maximal inhibition (IC50). Compared with the last compound, the IC50 is about 1.5-fold higher.

Regarding `C=C(C)[C@H]1Cc2c(ccc3c2O[C@@H]2COc4cc(OC)c(OC)cc4[C@]2(O)C3=O)O1` [ROTENOLONE], the IC50 was determined as 0.5 µg/mL (≈ 1.22 µM). For `C=C(C)[C@H]1Cc2c(ccc3c2O[C@@H]2COc4cc(OC)c(OC)cc4[C@@H]2C3=O)O1` [ROTENONE], the IC50 was 0.7 µg/mL (≈ 1.77 µM). The figure for `COc1cc2c(cc1OC)[C@]1(O)C(=O)c3ccc4c(c3O[C@@H]1CO2)C=CC(C)(C)O4` [TEPHROSIN] is 9.1 µg/mL (≈ 22.2 µM).

The values are drawn from ChEMBL document CHEMBL1146511, “Cytotoxic compounds from Mundulea chapelieri from the Madagascar Rainforest” (J Nat Prod, 2004).
